Consider one compound from ChEMBL document CHEMBL4400539, “Discovery of a Novel Chemotype of Histone Lysine Methyltransferase EHMT1/2 (GLP/G9a) Inhibitors: Rational Design, Synthesis, Biological Evaluation, and Co-crystal Structure” (J Med Chem, 2019).

Data set [1] deals with T1, Histone-lysine N-methyltransferase EHMT1 (Homo sapiens) (UniProt Q9H9B1).
T1 sequence (whole entry): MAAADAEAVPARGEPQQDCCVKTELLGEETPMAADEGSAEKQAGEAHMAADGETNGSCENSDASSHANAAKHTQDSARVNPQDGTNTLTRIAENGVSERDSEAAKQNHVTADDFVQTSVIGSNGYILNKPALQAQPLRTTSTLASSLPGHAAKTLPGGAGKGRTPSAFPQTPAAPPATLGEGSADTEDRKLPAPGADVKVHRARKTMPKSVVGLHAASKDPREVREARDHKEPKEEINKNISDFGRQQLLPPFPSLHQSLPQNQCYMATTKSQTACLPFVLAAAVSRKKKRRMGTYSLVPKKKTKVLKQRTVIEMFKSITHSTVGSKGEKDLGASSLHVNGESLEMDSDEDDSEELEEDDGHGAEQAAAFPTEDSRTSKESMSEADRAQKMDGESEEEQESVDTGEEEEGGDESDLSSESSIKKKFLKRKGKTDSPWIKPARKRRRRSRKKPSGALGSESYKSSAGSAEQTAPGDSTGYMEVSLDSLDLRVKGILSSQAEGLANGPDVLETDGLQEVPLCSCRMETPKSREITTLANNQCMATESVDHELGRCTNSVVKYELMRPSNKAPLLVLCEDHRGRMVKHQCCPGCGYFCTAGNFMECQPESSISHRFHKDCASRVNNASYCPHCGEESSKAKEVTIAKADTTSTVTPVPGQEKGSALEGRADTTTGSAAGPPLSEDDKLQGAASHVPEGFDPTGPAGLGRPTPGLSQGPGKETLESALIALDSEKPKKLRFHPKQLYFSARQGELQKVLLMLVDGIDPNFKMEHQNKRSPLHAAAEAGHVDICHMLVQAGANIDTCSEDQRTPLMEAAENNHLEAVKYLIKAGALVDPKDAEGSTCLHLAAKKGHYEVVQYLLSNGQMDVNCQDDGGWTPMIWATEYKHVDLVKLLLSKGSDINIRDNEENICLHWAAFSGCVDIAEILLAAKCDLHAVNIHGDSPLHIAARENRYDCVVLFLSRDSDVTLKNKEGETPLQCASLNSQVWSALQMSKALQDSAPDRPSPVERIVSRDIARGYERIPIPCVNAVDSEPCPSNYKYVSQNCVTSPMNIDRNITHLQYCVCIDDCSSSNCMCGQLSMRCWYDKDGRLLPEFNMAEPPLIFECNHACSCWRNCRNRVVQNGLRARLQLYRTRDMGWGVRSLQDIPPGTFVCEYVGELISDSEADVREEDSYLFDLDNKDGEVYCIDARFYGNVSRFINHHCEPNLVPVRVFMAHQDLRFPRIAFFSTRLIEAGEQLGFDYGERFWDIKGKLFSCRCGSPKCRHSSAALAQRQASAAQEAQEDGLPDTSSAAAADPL
In words: Inhibition of recombinant human GLP at 25 uM using biotinylated-Histone H3 peptide (1 to 21 residues) after 30 mins by AlphaLISA assay relative to control. Background: Alpha assays give light when donor and acceptor beads are brought close together.

Data set [2] deals with Protein arginine N-methyltransferase 1 (Homo sapiens) (UniProt Q99873). Put plainly: Inhibition of recombinant human PRMT1 at 10 to 25 uM using biotinylated-Histone H4 peptide (1 to 21 residues) as substrate preincubated for 30 mins followed by substrate addition and measured after 60 mins in presence of SAM by AlphaLISA assay relative to control. Put shortly: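 Biotinylated H4(1–21) peptide plus SAM then added for 60 min: PRMT1 0.9 nM, peptide 100 nM, SAM 2 μM; PRMT3 23 nM, peptide 50 nM, SAM 10 μM. Anti-H4R3me AlphaLISA; 10 and 25 μM; three experiments, mean ± SD.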

The nature of data set [3]: Chemical stability of the compound in PBS buffer after 72 hrs by HPLC analysis. In kind it is physicochemical. An outline of the steps: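 Stability checked by HPLC after exposure to PBS over 72 h.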
Data set [4] can be described thus: Apparent permeability of the compound after 24 hrs by BBB-PAMPA. It is filed as ADME.
The target in data set [5] is DNA (cytosine-5)-methyltransferase 3A (Homo sapiens) (UniProt Q9Y6K1). In words: Inhibition of N-terminal GST-tagged recombinant full length human DNMT3a (2 to 913 residues) using bacteriophage lambda DNA as substrate preincubated for 20 mins followed by [3H]-SAM and measured after 60 mins by scintillation counting.
The target of data set [6] is T2, Histone-lysine N-methyltransferase EHMT2 (Homo sapiens) (UniProt Q96KQ7).
T2 sequence (whole entry): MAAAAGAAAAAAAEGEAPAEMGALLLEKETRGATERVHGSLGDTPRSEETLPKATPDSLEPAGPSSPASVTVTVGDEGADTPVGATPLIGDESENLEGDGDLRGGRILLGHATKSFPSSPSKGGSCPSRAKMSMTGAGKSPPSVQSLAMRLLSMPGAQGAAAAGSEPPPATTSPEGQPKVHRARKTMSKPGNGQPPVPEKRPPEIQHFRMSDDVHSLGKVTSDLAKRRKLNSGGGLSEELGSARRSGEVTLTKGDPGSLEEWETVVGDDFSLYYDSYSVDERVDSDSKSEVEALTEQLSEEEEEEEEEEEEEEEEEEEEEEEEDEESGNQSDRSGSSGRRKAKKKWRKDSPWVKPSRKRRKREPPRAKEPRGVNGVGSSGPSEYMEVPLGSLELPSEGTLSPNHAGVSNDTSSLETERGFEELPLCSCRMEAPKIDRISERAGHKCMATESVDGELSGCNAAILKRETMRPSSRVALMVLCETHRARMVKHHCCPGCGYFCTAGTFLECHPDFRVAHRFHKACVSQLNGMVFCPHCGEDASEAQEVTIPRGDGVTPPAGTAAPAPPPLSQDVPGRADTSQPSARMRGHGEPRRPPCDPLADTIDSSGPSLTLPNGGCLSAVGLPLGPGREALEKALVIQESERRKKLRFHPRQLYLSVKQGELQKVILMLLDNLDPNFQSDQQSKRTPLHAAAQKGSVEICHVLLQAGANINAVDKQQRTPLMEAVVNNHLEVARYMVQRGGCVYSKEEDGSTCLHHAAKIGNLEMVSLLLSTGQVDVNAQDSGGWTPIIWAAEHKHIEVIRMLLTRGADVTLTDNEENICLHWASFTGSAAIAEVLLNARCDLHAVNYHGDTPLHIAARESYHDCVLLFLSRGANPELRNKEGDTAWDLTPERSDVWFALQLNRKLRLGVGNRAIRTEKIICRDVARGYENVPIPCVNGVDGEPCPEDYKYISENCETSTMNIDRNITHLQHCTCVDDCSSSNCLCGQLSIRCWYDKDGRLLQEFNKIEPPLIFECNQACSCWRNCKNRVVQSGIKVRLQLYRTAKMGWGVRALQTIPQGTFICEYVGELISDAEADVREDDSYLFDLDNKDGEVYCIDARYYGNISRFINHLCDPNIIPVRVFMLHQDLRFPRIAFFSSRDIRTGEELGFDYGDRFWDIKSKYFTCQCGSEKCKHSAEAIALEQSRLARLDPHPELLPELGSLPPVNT

Active and inactive are the calls of the source. No cut-off for these calls is given here.

By inhibition is commonly meant the share of the control response that was lost under treatment.

DNA (cytosine-5)-methyltransferase 3A (Homo sapiens), sequence (Q9Y6K1 whole entry, looked up, the tested form may be a part): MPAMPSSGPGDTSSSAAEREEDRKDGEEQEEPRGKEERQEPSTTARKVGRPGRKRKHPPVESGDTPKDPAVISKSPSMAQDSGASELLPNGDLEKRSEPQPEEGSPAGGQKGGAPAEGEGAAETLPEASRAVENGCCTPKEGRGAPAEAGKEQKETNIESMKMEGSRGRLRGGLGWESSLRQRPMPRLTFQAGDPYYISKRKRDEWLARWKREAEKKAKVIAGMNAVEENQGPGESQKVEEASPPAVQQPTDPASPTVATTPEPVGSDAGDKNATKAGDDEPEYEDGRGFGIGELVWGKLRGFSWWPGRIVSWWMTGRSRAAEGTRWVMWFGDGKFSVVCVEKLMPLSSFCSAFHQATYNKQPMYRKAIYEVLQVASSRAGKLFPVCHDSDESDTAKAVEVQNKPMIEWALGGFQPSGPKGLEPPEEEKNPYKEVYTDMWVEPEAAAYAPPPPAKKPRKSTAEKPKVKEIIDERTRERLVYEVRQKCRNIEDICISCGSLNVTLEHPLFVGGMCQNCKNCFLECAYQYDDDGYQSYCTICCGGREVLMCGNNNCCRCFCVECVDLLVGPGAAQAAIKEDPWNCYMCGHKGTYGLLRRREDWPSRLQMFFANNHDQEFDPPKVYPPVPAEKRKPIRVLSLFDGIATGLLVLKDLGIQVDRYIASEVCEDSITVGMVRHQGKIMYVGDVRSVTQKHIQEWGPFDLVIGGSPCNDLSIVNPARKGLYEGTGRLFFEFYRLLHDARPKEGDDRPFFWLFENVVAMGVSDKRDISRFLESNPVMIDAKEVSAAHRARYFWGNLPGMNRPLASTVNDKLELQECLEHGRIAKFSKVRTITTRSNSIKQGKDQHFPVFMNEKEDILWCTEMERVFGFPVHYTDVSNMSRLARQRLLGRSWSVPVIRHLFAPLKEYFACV
Protein arginine N-methyltransferase 1 (Homo sapiens), sequence (Q99873 whole entry, looked up, the tested form may be a part): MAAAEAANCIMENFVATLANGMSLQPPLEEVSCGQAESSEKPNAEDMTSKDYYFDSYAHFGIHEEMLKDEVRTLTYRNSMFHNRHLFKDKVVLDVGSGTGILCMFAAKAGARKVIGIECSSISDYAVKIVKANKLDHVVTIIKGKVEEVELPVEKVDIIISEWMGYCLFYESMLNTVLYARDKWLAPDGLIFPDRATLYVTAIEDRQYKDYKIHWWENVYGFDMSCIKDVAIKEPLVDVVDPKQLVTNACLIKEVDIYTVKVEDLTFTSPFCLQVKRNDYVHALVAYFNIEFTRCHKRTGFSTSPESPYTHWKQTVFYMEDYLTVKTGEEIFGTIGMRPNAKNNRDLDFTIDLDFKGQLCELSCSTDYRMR

Regarding `COc1cc2c(cc1OCCCN1CCCC1)N=C(C1CCCCC1)CN=C2NC1CCN(C(C)C)CC1`, in data set [1], the inhibition stood at 98%. Moreover, the inhibition entry in data set [2] and in data set [5] was “inactive” each time. Further, in data set [3], the Stability result is recorded as “Stable”. Besides, the Papp in data set [4] came to 2.3 ×10⁻⁷ cm/s. In data set [6], the Kdiss came out at 0.0351.
